Compound activity from PubChem BioAssay.
This is a sample that favours compounds with a hit; in the whole collection about 3.6% have one here.
NadD inh = blocks S. aureus nicotinate mononucleotide adenylyltransferase; purified NadD enzyme, colorimetric absorbance read-out; inhibition, % at 20 µM; 0.78% of 360,000 active; in the data active = inhibition above about 26%
SENP1 inh = blocks the human SENP1 SUMO protease catalytic domain | Q9P0U3 | recombinant SENP1 catalytic domain, CyPet-SUMO1-YPet FRET cleavage | inhibition, % at 10 µM | 0.21% of 360,000 active | AID 624204;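 active = inhibition at least 30% at 10 µM, raw YFP signal under a set limit, fluorescence ratio 0.5 to 1.5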;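 note: 0% = enzyme with DMSO and 100% = no enzyme wells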
Target sequence (Q9P0U3 419-644 limits assumed): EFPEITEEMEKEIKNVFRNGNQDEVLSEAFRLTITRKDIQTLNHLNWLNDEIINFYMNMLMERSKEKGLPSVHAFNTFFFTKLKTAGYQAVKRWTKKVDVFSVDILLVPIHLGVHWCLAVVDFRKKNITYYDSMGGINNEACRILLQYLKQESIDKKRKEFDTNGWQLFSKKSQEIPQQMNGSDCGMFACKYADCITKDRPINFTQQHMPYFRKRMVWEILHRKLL
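system = hSENP1 catalytic domain, recombinant | reagent = SFCypet-SUMO1-SFYpet substrate at 25 nM | doses = one dose per compound, 10 µM, 0.5% DMSO | incubation = enzyme reaction for 50 min at room temperature, dark | measured by = FRET, CFP and YFP emission | controls = no-enzyme low, enzyme-DMSO high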
GRIN3A LBD mod = modulators (binders) of human NR3A ligand-binding domain | 2.5% of 340,000 active | NR3A LBD differential scanning fluorimetry, Tm shift; 0% = protein alone, 100% = glycine-bound protein | AID 1259313 | Tm shift relative to glycine control, % at 25 µM;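 active = melting temperature shift of at least 10% of the positive control shift, at one fixed dose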
ATG4B inhibitor = ATG4B (human) cysteine protease inhibition | Q9Y4P1 | ATG4B cleavage of LC3-PLA2, NBD-HPC fluorescence, 1 h | inhibition, % at 8.33 µM | 0.51% of 340,000 active | AID 504462; in the data active = inhibition above about 40%
Target sequence (Q9Y4P1 whole entry, looked up): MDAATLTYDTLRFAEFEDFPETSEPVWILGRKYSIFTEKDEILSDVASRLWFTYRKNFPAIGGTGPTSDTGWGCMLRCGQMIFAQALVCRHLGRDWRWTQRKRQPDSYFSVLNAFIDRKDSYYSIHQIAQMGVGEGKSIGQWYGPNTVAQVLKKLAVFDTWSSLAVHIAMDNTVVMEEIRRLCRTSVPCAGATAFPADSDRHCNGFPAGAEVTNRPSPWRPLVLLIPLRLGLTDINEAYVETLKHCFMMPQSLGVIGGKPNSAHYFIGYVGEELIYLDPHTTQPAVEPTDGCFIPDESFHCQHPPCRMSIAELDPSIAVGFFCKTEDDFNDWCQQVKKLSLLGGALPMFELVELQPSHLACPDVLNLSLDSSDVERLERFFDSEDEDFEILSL
UCH37 inh = human UCH37 deubiquitinating enzyme inhibition; purified proteasome/UCH37, Ub-AMC cleavage fluorescence; inhibition, % (test concentration not listed); Q9Y5K5; 0.33% of 330,000 active;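 active = mean inhibition over replicate wells above about 20%, limit read from the data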;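 note: 0% = compound-free wells with enzyme and 100% = wells lacking proteasome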
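system = Proteasome-associated human UCH37 deubiquitinase | amount = 0.15 nM proteasome as dispensed | medium = pH 7.4 Tris-HCl (50 mM) with ovalbumin, ATP-MgCl2, DTT | incubation = 30 min preincubation with enzyme, 25 min cleavage at room temperature | detection = AMC fluorescence 355/460 nm | read-out basis = percent inhibition | controls = no-proteasome and no-compound wells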
An asterisk follows results filed as active; / = no result given.

SMILES | NadD inh | SENP1 inh | GRIN3A LBD mod | ATG4B inhibitor | UCH37 inh
COC(=O)c1cc(NC(=S)Nc2cc(Cl)cc(Cl)c2)cc(C(=O)OC)c1 | -4 | 0 | 16* | -2 | -4
COc1ccccc1[C@H]1C(c2ccc(F)cc2)=NN(c2ccccc2)[C@@H]1CO | 2 | -25 | -6 | 6 | -491
ON=Cc1ccnc(SCc2ccc(Cl)cc2)n1 | / | / | / | / | 4
COc1ccc(C(=O)NC(=S)Nc2ccc([N+](=O)[O-])cc2C)cc1OC | -4 | -1 | 28* | 2 | 4
CCOC(=O)C(C)C(C)=NNC(N)=S (stereo not drawn) | / | / | / | / | 3
Cc1ccc(C=NNC(=O)c2ccc(N(C)S(=O)(=O)c3ccccc3)cc2)cc1 | / | / | / | / | 1
O=CN1CCCN(Cc2nc(-c3cccc(Cl)c3)no2)CC1 | -3 | 0 | 0 | 19 | 30*
COc1ccccc1C=NNc1nccnc1Cl | / | / | / | / | 9
NNc1nc(-c2ccccc2Cl)nc2ccccc12 | 2 | -3 | -4 | 0 | 2
O=C1CCCC2=C1C1(CCCC1)N=C(Nc1nc3ccccc3o1)N2 | 0 | -3 | / | / | /
Cc1cc(NS(=O)(=O)c2ccc(NC(=S)NC(=O)c3ccc(F)cc3)cc2)no1 | -3 | 2 | 14* | -4 | -5
Cc1[nH]n(-c2ccc([N+](=O)[O-])cc2)c(=O)c1C=NN1CCOCC1 | / | / | / | / | 13
COc1cc(Cl)c(NS(=O)(=O)c2ccc(-c3ccc(=O)[nH]n3)o2)c(OC)c1 | 6 | 4 | 16* | -7 | 3
Cc1ccc(-c2nc(Nc3ccc(O)cc3)c3ccccc3n2)cc1 | 9 | 2 | 34* | 3 | -32
c1ccc(Cn2nnnc2C(c2cccs2)N2CCc3ccccc3C2)cc1 (stereo not drawn) | -4 | 2 | 16* | 0 | 2
S=c1[nH]c(-c2ccccc2)cn1N=Cc1ccccc1Br | / | / | / | / | 2
CS(=O)(=O)Nc1nnc(Cc2ccccc2)s1 | -3 | -1 | 11* | -5 | 3
Cc1ccc(O)c(C(=O)c2cc(C#N)c(=O)n(-c3c(C)n(C)n(-c4ccccc4)c3=O)c2)c1 | 2 | 10 | 0 | 2 | 8
COc1cc(C=NNC(=O)c2ccc(N)cc2)ccc1OC(=O)c1cccc(C)c1 | / | / | / | / | -13
CCc1ccc(C(C)=NNS(=O)(=O)c2ccc(OC)cc2)s1 | / | / | / | / | 5
COc1cccc(C=NNC(=O)CN(C2=NS(=O)(=O)c3ccccc32)c2ccccc2)c1 | / | / | / | / | -1
O=C(NN=Cc1ccc(N2CCOCC2)o1)c1cccc(C(F)(F)F)c1 | / | / | / | / | 10
N#Cc1ccccc1NC(=O)CC1c2ccccc2Oc2ccccc21 | -9 | 0 | 13* | -6 | 4
CCCCOC(=O)Nc1ccc(S(=O)(=O)Nc2cc(C)nc(C)n2)cc1 | 0 | 0 | 0 | -7 | 5
CC(C)NC(=O)NC1C2CC3CC(C2)CC1C3 (stereo not drawn) | 4 | 4 | 13* | 4 | 7
SMILES | NadD inh | SENP1 inh | GRIN3A LBD mod | ATG4B inhibitor | UCH37 inh
Cc1cc(N/N=C/c2ccc(Cl)cc2)nc(NCc2ccccc2)n1 | 0 | -1 | 27* | 23 | /
CN(C(=O)C1CCCO1)C1CCS(=O)(=O)C1 (stereo not drawn) | -2 | 0 | 14* | -5 | 4
O=C(C1CCCN(Cc2ccccc2)C1)N1CCCCC1 (stereo not drawn) | -3 | 2 | 3 | -11 | 3
COc1ccc2nc(N/C(N)=N/C(=S)Nc3c(C)cccc3C)nc(C)c2c1 | 9 | -10 | 24* | -3 | -18
COc1cc2nc(NC(=O)c3ccccc3)[nH]c(=O)c2cc1OC | 1 | 1 | -2 | -3 | 8
COc1ccc(NC(=O)Nc2cc3oc4ccccc4c3cc2OC)cc1 | 2 | -2 | 13* | -16 | -34
Cc1ccc(-n2c(SCC(=O)NCc3ccco3)nc3c(sc4ccccc43)c2=O)cc1 | 11 | 1 | 10* | -7 | -5
O=C(CN1C(=O)S/C(=C\c2cc(Cl)c(O)c(Cl)c2)C1=O)Nc1ccccc1 | 3 | -24 | 12* | 9 | 3
O=C(CCCN1C(=O)/C(=C/c2cccs2)SC1=S)Nc1cccc(O)c1 | -1 | -1 | 14* | -9 | 2
Oc1ccc(N=Cc2ccc(OCc3ccccc3)cc2)cc1 | 0 | 6 | 10* | 5 | 6
COc1cc(/C=C2\SC(=S)N(NS(=O)(=O)c3ccc(C)cc3)C2=O)ccc1O | -1 | 91* | -5 | 0 | 13
Cc1cccc(-c2cc(=O)c(C(=O)O)cn2-c2ccc(F)cc2F)c1 | 4 | 0 | 13* | -7 | 5
CCCCOc1ccc(C(=O)NN=Cc2ccc(OCCN3CCCCC3)c(OC)c2)cc1 | / | / | / | / | 2
CCOC(=O)C1=C(C)N=c2sc(=Cc3cccc(OCC(=O)O)c3)c(=O)n2C1c1ccccc1 (stereo not drawn) | / | / | / | / | 10
COC(=O)[C@H](CCSC)NC(=O)Nc1cccc(Br)c1 | -4 | 0 | 17* | -8 | 3
COc1ccc(-c2csc(NC(=S)NC(=O)/C=C/c3ccco3)n2)cc1OC | 3 | 2 | 13* | 24 | 8
O=[N+]([O-])c1cccc(-c2csc(N/N=C/c3cccc(O)c3)n2)c1 | 28 | 6 | 24* | 7 | /
O=c1c2c(-c3ccccc3)csc2ncn1N=Cc1cccc([N+](=O)[O-])c1O | / | / | / | / | 9
COc1cccc(NC(=O)CN(C)C(=O)/C=C/c2cn(-c3ccccc3)nc2-c2ccc(OC)c(OC)c2)c1 | -1 | 1 | -1 | -6 | -171
O=C(Nc1cccc(-c2cn3c(n2)SCC3)c1)c1ccc2ccccc2n1 | 22 | -4 | -11 | -11 | 4
CSc1nsc(SCC(=O)Nc2cccc(C(=O)O)c2)n1 | -2 | 2 | -2 | -4 | 5
O=C(O)c1cccc(NN=Cc2ccc(OC(F)(F)F)cc2)c1 | / | / | / | / | 10
COc1ccc(C(=O)/C=C/Nc2cc(C)on2)c(OC)c1 | 7 | 0 | 31* | -7 | 6
Cc1ccc(C=NNC(=O)c2ccc(Br)o2)s1 | / | / | / | / | 2
Cc1ccc(C(=O)O)cc1-c1ccc(/C=C2\SC(=O)N(CC(=O)Nc3ccccc3)C2=O)o1 | 34* | -23 | -3 | 38 | -5
SMILES | NadD inh | SENP1 inh | GRIN3A LBD mod | ATG4B inhibitor | UCH37 inh
O=C(NCc1cccs1)c1noc2c1CCCC2 | -6 | 0 | 11* | -11 | 3
CCCCCCc1cc2cc(S(=O)(=O)c3ccc(C)cc3)c(=O)oc2cc1O | 11 | -54 | 27* | -1 | -344
CC(/C=N/NC(=O)c1cc(-c2ccc(C)o2)[nH]n1)=C\c1ccccc1 | 10 | 1 | 22* | -4 | /
CCNC(=S)N(Cc1ccc2c(c1)OCO2)C1CC(=O)N(c2ccc(F)cc2)C1=O (stereo not drawn) | -6 | 2 | -1 | 0 | 5
ON=Cc1ccc2ccccc2c1 | / | / | / | / | -5
COc1ccc(C=NNC(=O)c2ccc(N)cc2)cc1Cn1cc([N+](=O)[O-])cn1 | / | / | / | / | 7
NS(=O)(=O)c1ccc(N=Nc2c(-c3ccccc3)[nH]n(-c3nc(-c4ccccc4)cs3)c2=O)cc1 | 37* | 7 | 26* | -27 | 5
C/C(=N\NC(=O)CNc1cccc(C(F)(F)F)c1)c1ccc(Br)cc1 | -7 | 1 | 18* | -9 | /
COc1ccc(N(C(C)C(=O)NN=Cc2cc(Br)c(C)o2)S(C)(=O)=O)cc1 (stereo not drawn) | / | / | / | / | 1
CC(NC(=O)C12CC3CC(CC(C3)C1)C2)C(=O)NN=CC1=C(N2CCOCC2)/C(=C\c2ccccc2)CC1 (stereo not drawn) | / | / | / | / | 0
